Entries after “also recorded” stand apart in the source; their conditions may differ.

For test [1], the system named is T cell clone BDC-2.5. Kind of test: IFN-γ response of T cell clone BDC-2.5. As to conditions: ChgA-derived peptides 5–500 μM; two experiments, single measurements (Fig. 6a,c). The format is cell-based, NOD mouse. The procedure, abridged: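 Cultures held 2 × 10⁴ BDC-2.5 T cells and 2.5 × 10⁴ NOD peritoneal exudate cells as I-A^g7 APCs. Chromogranin A-derived peptides were added at 5–500 μM. Controls were beta cell tumor membrane preparation, a positive mimotope peptide and an irrelevant moth cytochrome c peptide. IFN-γ was measured by specific ELISA. Two experiments, single measurement per concentration. Stimulatory capacity was calculated relative to the reference peptide.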

For test [2], the system named is I-A^g7. Kind of test: Peptide binding to I-A^g7. As to conditions: inhibition of bio-pHEL (11 μM) binding to soluble I-A^g7, pH 5.6, overnight, 21°C, ELISA; average of two experiments (Fig. 6b,c). Details: species or system NOD mouse. The method in brief:
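Soluble I-A^g7 carrying covalently linked pHEL, thrombin-treated to cleave the peptide linker. Diluted in PBS, captured on OX6-coated wells, washed. Bound probe detected with alkaline phosphatase–Extravidin and […]. Controls: mimotope peptide (positive), I-E^k-binding moth cytochrome c peptide (negative). Reported as percent of uninhibited probe binding.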

Test [3] concerns BDC T cell clones. In words: In vitro activation of the BDC T cell clones. Type of test: cell-based, NOD mouse. The method in brief: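 The three BDC clones (2 × 10⁴ responder cells each) were cultured with 2.5 × 10⁴ NOD peritoneal exudate cells as APCs. Soluble synthetic test peptides were titrated alongside a mimotope peptide and beta cell tumor membrane preparation as the control antigen. IFN-γ (ng/ml) was measured by specific ELISA. At least two separate experiments, single measurement at each peptide concentration.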

Test [4] has as its system BDC T cell clones. The conditions noted are these: presented in the context of I-A^g7; cited from earlier work.

For “ED9: WD5 extended by the same 4 amino acids at the N-terminus (EDKRWSRMD)”, the “Stimulatory activity on BDC-2.5 (IFN-γ response)” value (from here on “Stimulatory activity”) in test [1] is on record as “failed to stimulate BDC-2.5”. In addition, the “Binding to I-A^g7” value in test [2] was “did not bind to I-A^g7”.
For “EE18: WE14 extended by 4 amino acids at the N-terminus (EDKRWSRMDQLAKELTAE)” the same measures were “eliminated the BDC-2.5 response” and “no effect on I-A^g7 binding”.
Consider RLGLWVRME [pS3], for which, in test [3] (pS3 vs synthetic WE14), the “Potency in activating the BDC clones relative to WE14” value is listed as “at least 1000 fold”.
In the case of “WA8: C-terminal truncation of WE14 (WSRMDQLA)”, the “Stimulatory activity” value in test [1] was “decreasing stimulatory activity”.
“WL11: WE14 truncated by 3 C-terminal amino acids (WSRMDQLAKEL)”: the “Stimulatory activity” value in test [1] was “decreasing stimulatory activity”. Besides, the “Binding to I-A^g7” value in test [2] is listed as “reduced binding to a level indistinguishable from the negative control peptide”.
As to WSRMD [WD5], the “Stimulatory activity” value in test [1] is recorded as “lacked any stimulatory activity”.
With WSRMDQLAKELTAE [WE14], the “Activation of the BDC T cell clones” value in test [3] (in vitro, presented by I-A^g7 APCs) is “activated the ChgA-specific T cell clones in vitro; also recorded: potently stimulated all three of the BDC clones; also recorded: the clones were activated”. Besides, in test [3] (synthetic WE14 vs β-Mem), the “Potency relative to beta cell (tumor) antigen preparation” value is recorded as “considerably less potent than the antigen preparation from the beta cell adenoma tumor”. For the same substance, the “Binding to I-A^g7” value in test [2] is recorded as “bound to I-A^g7, although not nearly as well as the pS3 mimotope; also recorded: bound I-A^g7”.
As for “insulin: insulin, to which the BDC clones are not responsive”, in test [4], the “Response of BDC clones in vitro” value is “not responsive”.

(Values after PMC3166626 (Nature immunology, 2010).)
